ChEMBL document CHEMBL1155465, “"Viologen" dendrimers as antiviral agents: the effect of charge number and distance” (J Med Chem, 2010)

Key:
[1] = system: Vesicular stomatitis virus; assay: Antiviral activity against VSV infected in human E6SM cell assessed as inhibition of virus-induced cytopathicity; assay type: functional, organism-based
[2] = Cytotoxicity against african green monkey Vero cells by MTT assay; assay type: cell-based; conditions: chlorocebus sabaeus
Human respirovirus 3 = assay: Antiviral activity against Parainfluenza virus 3 infected in african green monkey Vero cells assessed as inhibition of virus-induced cytopathicity; assay type: functional, organism-based; conditions: Human respirovirus 3, Vero
[3] = system: Human immunodeficiency virus 2; assay: Antiviral activity against HIV2 ROD infected in human MT4 cells after 5 days by MTT assay; assay type: functional, organism-based; conditions: Human immunodeficiency virus 2, ISOLATE ROD, MT4, 120 h
In short: (§1)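 MT-4 cells in RPMI 1640 with 10% heat-inactivated FCS, 2 mM L-glutamine, 0.1% bicarbonate and gentamicin, seeded at 6 × 10⁵ cells/mL final with virus or mock infection. Viability read by MTT after 5 days at 540 and 690 nm, using the median OD of three wells. CC50 is 50% loss of mock-infected OD540. EC50 is 50% inhibition of virus-induced CPE. SI = CC50/EC50. Mean ± SD of ≥2 experiments.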

[4] = Cytotoxicity against human PBMC after 5 days by MTT assay; assay type: cell-based
In short: (§2)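 PBMCs infected with HIV-1 IIIB and cultured with a range of compound concentrations. EC50 is 50% inhibition of supernatant p24 core antigen (ELISA) relative to drug-free culture. CC50 is 50% reduction in cell viability. SI = CC50/EC50. Mean ± SD of ≥2 experiments.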

[5] = Selectivity index, ratio of CC50 for human MT4 cells to EC50 for HIV1 3B; assay type: toxicity, cell-based; conditions: read-out: Ratio CC50/EC50; in short: as §1
[6] = system: Human immunodeficiency virus; assay: Antiviral activity against HIV S067 infected in human A72 Jurkat cells assessed as inhibition of GFP expression after 48 hrs by flow cytometry; assay type: functional, organism-based; conditions: Human immunodeficiency virus 1, S067, Jurkat
In short: (§3)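 Acutely infected A72 Jurkat cells. EC50 (μg/mL) is the concentration giving 50% inhibition of GFP expression relative to drug-free infection. CC50 is 50% reduction in cell viability. SI = CC50/EC50. Mean ± SD of ≥2 experiments.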

Punta Toro virus = assay: Antiviral activity against Punta Toro virus infected in african green monkey Vero cells assessed as inhibition of virus-induced cytopathicity; assay type: functional, organism-based
Reovirus sp. = assay: Antiviral activity against Reovirus infected in african green monkey Vero cells assessed as inhibition of virus-induced cytopathicity; assay type: functional, organism-based
[7] = system: Human immunodeficiency virus; assay: Antiviral activity against AZT-resistant HIV infected in human A72 Jurkat cells assessed as inhibition of GFP expression after 48 hrs by flow cytometry; assay type: functional, organism-based; conditions: Human immunodeficiency virus 1, Jurkat; in short: as §3
[8] = Cytotoxicity against human HeLa cells by MTT assay; assay type: cell-based
Sindbis virus = assay: Antiviral activity against Sindbis virus infected in african green monkey Vero cells assessed as inhibition of virus-induced cytopathicity; assay type: functional, organism-based
[9] = system: Human immunodeficiency virus 2; assay: Antiviral activity against HIV2 ROD infected in human A72 Jurkat cells assessed as inhibition of GFP expression after 48 hrs by flow cytometry; assay type: functional, organism-based; conditions: Human immunodeficiency virus 2, ISOLATE ROD; in short: as §3
Human alphaherpesvirus 1 [10] = assay: Antiviral activity against TK-deficient acyclovir-resistant HSV1 KOS infected in human E6SM cell assessed as inhibition of virus-induced cytopathicity; assay type: functional, organism-based; conditions: Human alphaherpesvirus 1, KOS
[11] = system: Human immunodeficiency virus 1; assay: Antiviral activity against HIV1 3B infected in human A72 Jurkat cells assessed as inhibition of GFP expression after 48 hrs by flow cytometry; assay type: functional, organism-based; conditions: Human immunodeficiency virus 1, 3B; in short: as §3
[12] = system: Human immunodeficiency virus; assay: Antiviral activity against HIV S07 infected in human A72 Jurkat cells assessed as inhibition of GFP expression after 48 hrs by flow cytometry; assay type: functional, organism-based; conditions: Human immunodeficiency virus 1, S07, Jurkat; in short: as §3
Vaccinia virus = assay: Antiviral activity against Vaccina virus infected in human E6SM cell assessed as inhibition of virus-induced cytopathicity; assay type: functional, organism-based; conditions: Orthopoxvirus vaccinia
[13] = Selectivity index, ratio of CC50 for human PBMC to EC50 for HIV1 3B; in short: as §2
[14] = Selectivity index, ratio of CC50 for human Jurkat A72 cells to EC50 for HIV1 3B; assay type: toxicity, cell-based; conditions: read-out: Ratio CC50/EC50; in short: as §3
[15] = system: Simian immunodeficiency virus; assay: Antiviral activity against SIV MAC251 infected in human MT4 cells after 5 days by MTT assay; assay type: functional, organism-based; conditions: MAC251, MT4, 120 h; in short: as §1
[16] = system: Human immunodeficiency virus 1; assay: Antiviral activity against HIV1 NL4-3 pseudotyped with VSV-G envelope infected in human C8166 cells assessed as inhibition of GFP expression after 48 hrs by flow cytometry; assay type: functional, organism-based
In short: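 VSV-G-pseudotyped (env-deficient) GFP-encoding NL4.3 taken from transfection supernatant at 60 h and clarified at 450g for 10 min. Used to infect 3 × 10⁴ C8166 cells (RPMI 1640, 10% FCS) with graded compound concentrations. GFP expression read by flow cytometry 48 h post-infection, with the no-compound infection control set as 100%.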

[17] = Cytotoxicity against human MT4 cells after 5 days by MTT assay; assay type: cell-based; in short: as §1
[18] = system: Human immunodeficiency virus 1; assay: Antiviral activity against HIV1 3B infected in human MT4 cells after 5 days by MTT assay; assay type: functional, organism-based; conditions: Human immunodeficiency virus 1, 3B, MT4, 120 h; in short: as §1
[19] = Cytotoxicity against human E6SM cells by MTT assay; assay type: cell-based
[20] = system: Human immunodeficiency virus 1; assay: Antiviral activity against HIV1 3B infected in human MT4 cells assessed as time-of-addition prolongation at 100 ug/ml after 31 hrs post infection by ELISA; assay type: functional
In short: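 Time-of-addition: MT-4 cells infected with HIV-1 IIIB at moi 0.5 for a 1 h adsorption, then plated at 45000 cells/well at 37 °C. Compound added at 0, 1, 2, 3, 4, 5, 6, 7, 8, 24 or 25 h post-infection. Supernatant p24 antigen measured by ELISA at 31 h post-infection.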

[21] = system: Human immunodeficiency virus 1; assay: Antiviral activity against HIV1 NL4-3 infected in human A72 Jurkat cells assessed as inhibition of GFP expression after 48 hrs by flow cytometry; assay type: functional, organism-based; conditions: Human immunodeficiency virus 1, NL4-3, Jurkat; in short: as §3
Human alphaherpesvirus 1 [22] = assay: Antiviral activity against HSV1 KOS infected in human E6SM cell assessed as inhibition of virus-induced cytopathicity; assay type: functional, organism-based; conditions: Human alphaherpesvirus 1, KOS
[23] = system: Human immunodeficiency virus; assay: Antiviral activity against HIV SO6141 infected in human MT4 cells after 5 days by MTT assay; assay type: functional, organism-based; conditions: Human immunodeficiency virus 1, SO6141, MT4, 120 h; in short: as §1
[24] = system: Respiratory syncytial virus; assay: Antiviral activity against RSV infected in human HeLa cell assessed as inhibition of virus-induced cytopathicity; assay type: functional, organism-based
[25] = Cytotoxicity against human Jurkat A72 cells by MTT assay; assay type: cell-based; in short: as §3
[26] = system: Human immunodeficiency virus; assay: Antiviral activity against HIV S056 infected in human A72 Jurkat cells assessed as inhibition of GFP expression after 48 hrs by flow cytometry; assay type: functional, organism-based; conditions: Human immunodeficiency virus 1, S056, Jurkat; in short: as §3
[27] = system: Vesicular stomatitis virus; assay: Antiviral activity against VSV infected in human HeLa cell assessed as inhibition of virus-induced cytopathicity; assay type: functional, organism-based
Human alphaherpesvirus 2 = assay: Antiviral activity against HSV2 G infected in human E6SM cell assessed as inhibition of virus-induced cytopathicity; assay type: functional, organism-based; conditions: Human alphaherpesvirus 2, strain G
[28] = system: Human immunodeficiency virus 1; assay: Antiviral activity against HIV1 3B infected in human PBMC assessed as inhibition of viral p24 antigen production by ELISA; assay type: functional, organism-based; conditions: Human immunodeficiency virus 1, 3B; in short: as §2

## CC[n+]1ccc(-c2cc[n+](Cc3cc(Cc4ccc(-c5cc[n+](Cc6cc(C[n+]7ccc(-c8cc[n+](Cc9cc(C[n+]%10ccc(-c%11cc[n+](CC)cc%11)cc%10)cc(C[n+]%10ccc(-c%11cc[n+](CC)cc%11)cc%10)c9)cc8)cc7)cc(C[n+]7ccc(-c8cc[n+](Cc9cc(C[n+]%10ccc(-c%11cc[n+](CC)cc%11)cc%10)cc(C[n+]%10ccc(-c%11cc[n+](CC)cc%11)cc%10)c9)cc8)cc7)c6)cc5)cc4)cc(C[n+]4ccc(-c5cc[n+](CC)cc5)cc4)c3)cc2)cc1.F[P-](F)(F)(F)(F)F.F[P-](F)(F)(F)(F)F.F[P-](F)(F)(F)(F)F.F[P-](F)(F)(F)(F)F.F[P-](F)(F)(F)(F)F.F[P-](F)(F)(F)(F)F.F[P-](F)(F)(F)(F)F.F[P-](F)(F)(F)(F)F.F[P-](F)(F)(F)(F)F.F[P-](F)(F)(F)(F)F.F[P-](F)(F)(F)(F)F.F[P-](F)(F)(F)(F)F.F[P-](F)(F)(F)(F)F.F[P-](F)(F)(F)(F)F.F[P-](F)(F)(F)(F)F.F[P-](F)(F)(F)(F)F.F[P-](F)(F)(F)(F)F
[1]
  EC50: > 50 µg/mL
[2]
  MCC: > 50 µg/mL
Human respirovirus 3
  EC50: > 50 µg/mL
[3]
  EC50: > 19700 nM
[4]
  CC50 at 120 h: 4.04 µg/mL
[5]
  selectivity ratio: 75.8
[6]
  EC50: < 0.2 µg/mL
Punta Toro virus
  EC50: > 50 µg/mL
Reovirus sp.
  EC50: > 50 µg/mL
[7]
  EC50: 5.9 µg/mL
[8]
  MCC: > 50 µg/mL
Sindbis virus
  EC50: > 50 µg/mL
[9]
  EC50: 21.5 µg/mL
Human alphaherpesvirus 1 [10]
  EC50: 10 µg/mL
[11]
  EC50: 0.685 µg/mL
[12]
  EC50: < 0.2 µg/mL
Vaccinia virus
  EC50: > 50 µg/mL
[13]
  Ratio CC50/EC50: 2.5
[14]
  selectivity ratio: 149
[15]
  EC50: 460 nM
[16]
  inhibition: Dose-dependent effect
[17]
  CC50 at 120 h: 19700 nM
[18]
  EC50: 260 nM
[19]
  MCC: > 50 µg/mL
[20]
  Time: 1 h
[21]
  EC50: < 0.2 µg/mL
Human alphaherpesvirus 1 [22]
  EC50: 2 µg/mL
[23]
  EC50: ≥ 1550 nM
[24]
  EC50: 50 µg/mL
[25]
  CC50: 102 µg/mL
[26]
  EC50: < 2 µg/mL
[27]
  EC50: > 50 µg/mL
Human alphaherpesvirus 2
  EC50: 10 µg/mL
[28]
  EC50: 1.62 µg/mL
